From paper PMC8592256 (Nature structural & molecular biology, 2021)

How the values were obtained:
Assay type in all cases: binding
[1] = system: human katanin AAA domain variability hotspot mutant constructs (L214C, T253N, A419L, T422K etc.); assay: DSF, katanin AAA domain variability hotspot mutants
Method in brief: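 Human katanin constructs (AAA domain aa 171–491, or aa 111–491; WT or mutants) were expressed in E. coli Rosetta (DE3) pLysS and purified by MBP-affinity, protease tag cleavage, anion exchange and gel filtration. Protein was 8 μM in 20 mM HEPES.Na, 120 mM NaCl, 5 mM MgCl2, 1 mM TCEP, 10 mM (NH4)2SO4, pH 7.5, with SYPRO Orange. Ligand was ADP 1 mM or compound 50–500 μM, in 5% DMSO final. Tm was taken as the minimum of the first derivative of fluorescence versus temperature.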

HS-VPS4B-WT = target: T1, HS-VPS4B-WT (Homo sapiens, UniProt O75351); assay: DSF, HS-VPS4B-WT; details: ADP 1 mM; WT and Asp-to-Cys mutant to a similar extent
T1 sequence (O75351 1-444): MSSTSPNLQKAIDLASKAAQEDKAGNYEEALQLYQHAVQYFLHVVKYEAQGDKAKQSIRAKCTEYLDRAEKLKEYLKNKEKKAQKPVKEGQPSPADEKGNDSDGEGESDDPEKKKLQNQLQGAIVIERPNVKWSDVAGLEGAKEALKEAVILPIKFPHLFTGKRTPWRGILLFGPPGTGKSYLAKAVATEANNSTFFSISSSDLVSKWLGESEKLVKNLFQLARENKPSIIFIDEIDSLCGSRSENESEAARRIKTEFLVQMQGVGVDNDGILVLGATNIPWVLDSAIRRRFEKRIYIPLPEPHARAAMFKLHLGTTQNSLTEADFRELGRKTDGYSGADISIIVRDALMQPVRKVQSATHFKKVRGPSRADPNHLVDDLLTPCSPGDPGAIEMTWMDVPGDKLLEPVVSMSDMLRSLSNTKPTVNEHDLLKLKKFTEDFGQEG
Method in brief: (§1)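 FIGL1 and HS-VPS4B (WT and Asp-to-Cys mutant) were scanned at 8 μM protein, with or without ADP 1 mM, in 20 mM HEPES.Na, 120 mM NaCl, 5 mM MgCl2, 1 mM TCEP, 10 mM (NH4)2SO4, pH 7.5. Buffer contained SYPRO Orange and 5% DMSO final. Melting temperature was taken from the minimum of the first derivative of the fluorescence–temperature curve. ΔTm was relative to the no-ADP control.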

FIGL1-WT = target: T2, FIGL1-WT (Homo sapiens, UniProt Q6PIW4); assay: DSF, FIGL1-WT; details: ADP 1 mM; WT and Asp-to-Cys mutant to a similar extent
T2 sequence (Q6PIW4 288-674): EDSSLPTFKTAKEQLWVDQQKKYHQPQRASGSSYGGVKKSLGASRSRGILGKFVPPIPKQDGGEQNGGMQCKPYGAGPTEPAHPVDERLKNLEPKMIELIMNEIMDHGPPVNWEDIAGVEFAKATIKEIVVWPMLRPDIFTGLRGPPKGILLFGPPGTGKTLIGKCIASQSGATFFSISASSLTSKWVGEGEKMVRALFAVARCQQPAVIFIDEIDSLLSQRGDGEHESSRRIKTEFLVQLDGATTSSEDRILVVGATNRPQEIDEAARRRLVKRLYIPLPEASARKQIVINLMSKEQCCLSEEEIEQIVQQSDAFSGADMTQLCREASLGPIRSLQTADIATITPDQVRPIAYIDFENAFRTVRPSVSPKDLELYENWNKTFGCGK
Method in brief: as §1

SMILES	shift in melting temperature (ΔTm) ([1]; ADP 1 mM, five alleles with mutations at the variability hotspots)	increase in thermal stability on ADP binding (HS-VPS4B-WT)	increase in thermal stability on ADP binding (FIGL1-WT)	effect of mutation on compound binding (DSF) ([1]; three of the four variability hotspot mutations, compound 500 μM)
Nc1ncnc2c1ncn2[C@@H]1O[C@H](COP(=O)(O)OP(=O)(O)O)[C@@H](O)[C@H]1O [ADP, adenosine 5’-diphosphate]	+4 to +6 °C	approximately +5 °C	~+3 °C	
Nc1nc2c(-c3ccccc3)cccn2n1 [compound 1, 8-phenyl-triazolopyridine-2-amine]				reduced compound binding
